Screens: PubChem, The Scripps Research Institute Molecular Screening Center
PLCg1 inh – PLC-gamma1 enzyme inhibitors, primary screen, biochemical, fluorescence, purified enzyme | 1-phosphatidylinositol 4,5-bisphosphate phosphodiesterase gamma-1 (Homo sapiens), P19174 | fluorogenic substrate | inhibition, % at 12.2 µM | 370,000 compounds, 0.84% hits | AID 720700, 2013; in the data active = inhibition above about 9.5%
ASAP1 GAP inh – inhibitors of human ASAP1 ArfGAP activity, primary screen, biochemical, fluorescence polarization; Arf-GAP with SH3 domain, ANK repeat and PH domain-containing protein 1 (Homo sapiens), …; 360,000 compounds, 0.19% hits; inhibition, % at 16.5 µM; ASAP1-stimulated ARF1 GTP hydrolysis, GDP FP detection; AID 624377, 2012; in the data active = inhibition above about 25%
HGIII-sPLA2 inh – human group III sPLA2 inhibitors, primary screen, biochemical, QFRET, BODIPY PC-A2 liposome substrate; inhibition, % at 12.2 µM; 370,000 compounds, 0.56% hits; Group 3 secretory phospholipase A2 (Homo sapiens), Q9NZ20; AID 743126, 2013; QFRET BODIPY PC-A2 liposome hydrolysis, fluorescence;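 active = inhibition above mean plus 3 SD of compounds lying within the high and low control bounds, cut at about 19% in these data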
ARFGAP1 inh – inhibitors of rat ARFGAP1 GAP activity, primary screen, biochemical, fluorescence polarization, GDP tracer; AID 651572, 2012; 360,000 compounds, 0.26% hits; inhibition, % at 16.5 µM; Arfgap1-stimulated ARF1 GTP hydrolysis, GDP FP detection;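 active = inhibition above a per-plate limit, mean inhibition of low control wells plus 3 SD, cut at about 25% in these data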
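Material: rat Arfgap1 GAP domain (His6, aa 1-136), purified enzyme. Also added: human ARF1(Δ1-17)-GTP substrate. Compound dosing: 16.5 µM single point, 1.26% DMSO. Timing: enzyme reaction 120 min at 25 °C after 20 min preincubation. Signal: GDP detection by fluorescence polarization. Read-out basis: percent inhibition of GAP-stimulated GDP formation, scaled between DMSO and no-Arfgap1 medians.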
PLCb3 inh – human PLC-beta3 inhibitors, primary screen, biochemical, fluorescence; 1-phosphatidylinositol 4,5-bisphosphate phosphodiesterase beta-3 (Homo sapiens), Q01970; Purified PLC-beta3, fluorogenic substrate; inhibition, % at 12.2 µM; 370,000 compounds, 0.18% hits
PLCg1 ctr – PLC-gamma1 enzyme inhibitors, counter-screen for PLC-beta3 inhibitor project, biochemical, fluorescence; shares compounds with PLCg1 inh; purified PLC-gamma1, fluorogenic substrate; inhibition, % at 12.3 µM; 3,300 compounds, 3.1% hits; AID 743258, 2014; in the data active = inhibition above about 9.5%
PLCb3 confirm – PLC-beta3 inhibitor confirmation, biochemical, fluorescence, purified enzyme; 3,300 compounds, 1% hits; fluorogenic substrate fluorescence; AID 743261, 2014; shares compounds with PLCg1 inh; inhibition, % at 12.3 µM
Numbers stand for hits; 0 = inactive; - = no result given. Compounds with a hit are over-represented: about 1.9% of the library has one in this group of screens. Rule as the data show it, unless noted: active = inhibition above about 11%; inactive = the rest.

SMILES | PLCg1 inh | ASAP1 GAP inh | HGIII-sPLA2 inh | ARFGAP1 inh | PLCb3 inh | PLCg1 ctr | PLCb3 confirm
CC1(C)O[C@@H]2[C@H](O1)[C@@H](CO)O[C@H]2n1cc(Br)c(=O)[nH]c1=O | 14 | 0 | 0 | 0 | 0 | 0 | 0
Cc1cccc(NC(=O)[C@H]2CC(=O)O[C@@H]2c2ccccc2)c1C | 0 | - | 0 | - | 0 | - | -
CCOc1ccc2nc(C)cc(Nc3cccc([N+](=O)[O-])c3)c2c1 | 11 | 0 | 0 | 0 | 0 | 0 | 0
CC(C)CSc1nnc(-c2ccco2)n1C | 0 | - | 0 | - | 0 | - | -
O=C(O)c1ccccc1N1C(=O)C2C3c4ccccc4C(Br)(c4ccccc43)C2C1=O (stereo not given) | 18 | 0 | 0 | 0 | 0 | 0 | 0
C=CCn1cc(/C=N/Nc2nc3ccccc3[nH]2)c2ccccc21 | 0 | 0 | 0 | 0 | 0 | - | -
COc1ccc(C(c2nnnn2Cc2ccccc2)N2CCN(C/C=C/c3ccccc3)CC2)cc1 (stereo not given) | 14.2 | 0 | 0 | 0 | 0 | 0 | 0
COC(=O)C1=C(C)NC(=O)NC1c1ccccc1Cl (stereo not given) | 11.3 | 0 | 0 | 0 | 0 | 0 | 0
CCCS(=O)(=O)N1CCCC(c2nc(-c3cccc(OC)c3)no2)C1 (stereo not given) | 0 | 0 | 0 | 0 | 0 | - | -
CC(Nc1ccc(Cl)cc1)c1cc(Cl)ccc1O (stereo not given) | 0 | 0 | 0 | 0 | 0 | - | -
COC(=O)c1cccc(CC2(C)C(=O)Nc3cc(-c4ccccc4Cl)ccc32)c1 (stereo not given) | 14 | 0 | 0 | 0 | 0 | 0 | 0
COc1ccc(OCCCC(=O)NCc2ccco2)cc1 | 15 | 0 | 0 | 0 | 0 | 0 | 0
CC(=O)Nc1c(C)ccc(CNC(=O)COc2ccc(F)cc2)c1C | 0 | 0 | 0 | 0 | 0 | - | -
CCC(=O)c1cn(CC(=O)NCc2ccco2)c2ccccc12 | 10.0 | 0 | 0 | 0 | 0 | 0 | 0
COC(=O)[C@]12C[C@H](CC(=O)NCc3ccc(C)o3)C(=O)N(CCc3ccc(OC)c(OC)c3)C1=C[C@H](C1CCCC1)O[C@@H]2C | 0 | - | 0 | - | 0 | - | -
C/C(=N/NC(=O)c1cc(-c2cccc([N+](=O)[O-])c2)n[nH]1)c1cccc(O)c1 | 14 | 0 | 0 | 0 | 0 | 0 | 0
O=C1CCCN1c1cc(Cl)cc(Cl)c1 | 0 | 0 | 0 | 0 | 0 | - | -
COC(=O)[C@]12C[C@H](CC(=O)NCC3CCCCC3)C(=O)N(Cc3cccc4ccccc34)C1=C[C@H](C1CCCC1)O[C@@H]2C | 11 | - | 0 | - | 0 | 0 | 0
O=[N+]([O-])c1ccc(/C=N/Nc2ccnc3cc(Cl)ccc23)o1 | 0 | 0 | 0 | 0 | 0 | - | -
CCc1ccccc1NC(=O)CN1CCN(C(=O)CCC(=O)N2CCC(c3ccccc3)=N2)CC1 | 13.4 | 0 | 0 | 0 | 0 | 0 | 0
O=C(CCn1c(=S)oc2ccccc21)Nc1cccc(O)c1 | 0 | 0 | 0 | 0 | 11.6 | 0 | 0
C/C(=N\Nc1ccc(S(=O)(=O)N2CCOCC2)cc1[N+](=O)[O-])C(C)C | 10.2 | 0 | 0 | 0 | 0 | 0 | 0
CCOC(=O)[C@]12CCCCC/C=C\1N(Cc1ccc(OC)cc1)C(=O)[C@H]2CC(=O)NCC1CCCCC1 | 0 | - | 0 | - | 0 | - | -
COc1cccc(-c2noc(C3CCCN(S(=O)(=O)c4cccc(Cl)c4C)C3)n2)c1 (stereo not given) | 12 | 0 | 0 | 0 | 0 | 0 | 0
CCCCCCCCNS(=O)(=O)/C=C/c1ccccc1CNC(=O)OC(C)(C)C | 0 | - | 0 | - | 0 | - | -
CCOC(=O)c1nncc(-c2ccccc2)n1 | 0 | 0 | 0 | 0 | 11.2 | 0 | 0
